# Assays:
# [1] = Partition coefficient (logP); assay type: physicochemical; conditions: octanol/water
# Summary of the method: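 log P came from reversed-phase TLC Rm values on C18 plates. Eluent was acetone in 0.5 M aqueous KBr, buffered with 0.25 N triethylammonium phosphate to pH 7.3. Values were converted with a calibration curve built from shake-flask partition coefficients (pH 7.0) of seven oxabicycloheptane compounds spanning a range of lipophilicities.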
# Homo sapiens [2] = organism: Homo sapiens; assay: Inhibitory activity against platelet aggregation, induced by U-46619 in human platelet rich plasma; assay type: functional; conditions: read-out: I50
# Summary of the method: (§1)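 Human platelet-rich plasma. Aggregation was induced by exogenous arachidonic acid or by the TxA2 mimetic U-46,619, each at a single fixed agonist level. I50 was taken as the antagonist concentration giving 50% inhibition of aggregation.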
# Homo sapiens [3] = organism: Homo sapiens; assay: Inhibitory activity against platelet aggregation, induced by arachidonic acid in human platelet rich plasma; assay type: functional; conditions: read-out: I50; summary of the method: as §1
# Thromboxane A2 receptor = target: T1, Thromboxane A2 receptor (Homo sapiens, UniProt P21731); assay: Inhibitory binding activity against TXA2 receptor in human platelet membrane, using [3H]-SQ 29548 as the radioligand
# T1 sequence (P21731 whole entry): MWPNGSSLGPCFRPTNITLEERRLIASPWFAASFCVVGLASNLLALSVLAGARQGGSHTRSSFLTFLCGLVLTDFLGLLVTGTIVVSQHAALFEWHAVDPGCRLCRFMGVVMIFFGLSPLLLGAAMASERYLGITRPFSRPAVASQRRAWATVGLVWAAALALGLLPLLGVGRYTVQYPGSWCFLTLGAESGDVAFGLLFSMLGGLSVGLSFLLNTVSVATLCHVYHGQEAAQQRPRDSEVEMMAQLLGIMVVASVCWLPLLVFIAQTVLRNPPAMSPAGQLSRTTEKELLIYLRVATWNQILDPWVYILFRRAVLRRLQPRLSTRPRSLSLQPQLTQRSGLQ
# Summary of the method: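 Competition binding of [3H]-SQ 29,548 to TxA2 receptors in human platelet membranes, measured as inhibition of specific binding. Kd (inhibition constant) was calculated from each compound's I50 value. A slope factor is also reported.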
# Mus musculus [4] = assay: In vivo duration of action required to prevent death in mice, after i.v. administration of U-46619 (2 mg/kg) at 0.2 mg/kg p.o.; conditions: po
# Mus musculus [5] = assay: In vivo duration of action required to prevent death in mice, after iv administration of U-46619 (2 mg/kg) at 10 mg/kg po administration of compound
compound,measurement,setting,value
O=C(O)CCc1ccccc1CC1C2CCC(O2)C1c1nc(C(=O)NCCc2ccc(Cl)cc2)co1 (stereo unspecified),logP,[1],1.55
same,IC50,Homo sapiens [2],14 nM
same,IC50,Homo sapiens [3],4 nM
same,Kd,Thromboxane A2 receptor,1.3 nM
same,T50,Mus musculus [4],22.7 h
same,T50,Mus musculus [5],38.7 h

# — ChEMBL document CHEMBL1126688, “Interphenylene 7-oxabicyclo[2.2.1]heptane oxazoles. Highly potent, selective, and long-acting thromboxane A2 receptor antagonists” (J Med Chem, 1993)
